Tests used:
[1] = target: T1, Ileal sodium/bile acid cotransporter (Homo sapiens, UniProt Q12908); assay: In vitro inhibition of ASBT mediated uptake of [14C]taurocholate (5 uM) in Baby hamster cells expressing human IBAT; assay type: cell-based
T1 sequence (Q12908 whole entry): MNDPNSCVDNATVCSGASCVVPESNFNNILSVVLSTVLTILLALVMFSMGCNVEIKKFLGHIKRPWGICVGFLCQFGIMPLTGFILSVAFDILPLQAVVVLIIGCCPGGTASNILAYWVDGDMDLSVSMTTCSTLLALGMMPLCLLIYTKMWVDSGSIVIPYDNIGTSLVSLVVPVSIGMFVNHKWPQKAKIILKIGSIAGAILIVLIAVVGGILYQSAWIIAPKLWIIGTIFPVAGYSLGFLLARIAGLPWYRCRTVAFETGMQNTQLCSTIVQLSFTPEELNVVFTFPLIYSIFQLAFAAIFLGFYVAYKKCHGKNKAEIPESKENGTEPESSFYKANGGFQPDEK
Procedure, shortened: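 BHK cells stably transfected with human IBAT cDNA (H14) were seeded 24–72 h before assay at cell densities adjusted to that interval. Cells were washed, then incubated for 2 h at 37 °C in DMEM (4.5 g/L glucose, 0.2% fatty-acid-free BSA) with test compound and [14C]taurocholate. Wells were washed with cold PBS containing BSA and then with PBS alone. Cell-associated radioactivity was measured by scintillation counting, and IC50 values were derived.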

[2] = target: T1, Ileal sodium/bile acid cotransporter; assay: Effect on serum total cholesterol in cholesterol-fed hamster; control is at 129; assay type: functional
[3] = target: T1, Ileal sodium/bile acid cotransporter; assay: Effect on fecal bile acid in cholesterol-fed hamster; control is at 6.1; assay type: functional, Feces
[4] = target: T1, Ileal sodium/bile acid cotransporter; assay: Effect on 24 hr fecal weight in cholesterol-fed hamster; control is at 1.7; assay type: functional, Feces
[5] = target: T1, Ileal sodium/bile acid cotransporter; assay: Effect on serum total cholesterol in cholesterol-fed hamster; control is at 135; assay type: functional
[6] = target: T1, Ileal sodium/bile acid cotransporter; assay: Effect on 24 hr fecal weight in cholesterol-fed hamster; control is at 2.1; assay type: functional, Feces
[7] = target: T1, Ileal sodium/bile acid cotransporter; assay: Effect on fecal bile acid in cholesterol-fed hamster; control is at 8.0; assay type: functional, Feces
[8] = target: T1, Ileal sodium/bile acid cotransporter; assay: Effect on serum total cholesterol in cholesterol-fed hamster; control is at 143; assay type: functional
[9] = target: T1, Ileal sodium/bile acid cotransporter; assay: Effect on fecal bile acids in cholesterol-fed hamster; control is at 6.2; assay type: functional, Feces
[10] = target: T1, Ileal sodium/bile acid cotransporter; assay: Effect on 24 hr fecal weight in cholesterol-fed hamster; control is at 2.3; assay type: functional, Feces
[11] = target: T1, Ileal sodium/bile acid cotransporter; assay: Effect on 24 hr fecal weight in cholesterol-fed hamster; control is at 3.5; assay type: functional, Feces
[12] = target: T1, Ileal sodium/bile acid cotransporter; assay: Effect on serum total cholesterol in cholesterol-fed hamster; control is at 195; assay type: functional
[13] = target: T1, Ileal sodium/bile acid cotransporter; assay: Effect on fecal bile acid in cholesterol-fed hamster; control is at 8.7; assay type: functional, Feces

Structure (SMILES) | IC50 [1] [nM] | further results
CCCC[C@]1(CC)CS(=O)(=O)c2ccc(N)cc2[C@@H](c2ccccc2)[C@H]1O | 68 | Total cholesterol [2]: 126 mg/dL; FBA [3]: 8.8 ((mmol/day)/100g); Fecal weight [4]: 1.6 g
CCCC[C@]1(CC)CS(=O)(=O)c2ccc(Br)cc2[C@@H](c2cccc(OC)c2)[C@H]1O | 70 | –
CCCCC1(CCCC)CS(=O)(=O)c2ccc(N(C)C)cc2[C@@H](c2ccc(F)cc2)[C@H]1O | 10 | –
CCCCC1(CCCC)CS(=O)(=O)c2c(cccc2N(C)C)[C@@H](c2ccc(F)cc2)[C@H]1O | 180 | –
CC1(C)CS(=O)(=O)c2ccc(N)cc2[C@@H](c2ccccc2)[C@H]1O | > 50000 | –
CCCC[C@]1(CC)CS(=O)(=O)c2ccc(N(C)C)cc2[C@@H](c2ccccc2)[C@H]1O | 5 | Total cholesterol [5]: 97 mg/dL; Fecal weight [6]: 2.1 g; FBA [7]: 13.7 ((mmol/day)/100g)
CCCCCC(=O)Nc1ccc2c(c1)[C@@H](c1ccccc1)[C@@H](O)[C@](CC)(CCCC)CS2(=O)=O | 300 | –
CCCC[C@]1(CC)CS(=O)(=O)c2ccccc2[C@@H](c2ccccc2)[C@@H]1O (racemic) | 4800 | –
CCCC[C@]1(CC)CS(=O)(=O)c2ccc(NC(C)=O)cc2[C@@H](c2ccccc2)[C@H]1O | 90 | –
CCCCC1(CCCC)CS(=O)(=O)c2c(F)cccc2[C@@H](c2ccc(F)cc2)[C@H]1O | 180 | –
CCCCC1(CCCC)CS(=O)(=O)c2ccc(N(C)C)cc2[C@@H](c2ccccc2)[C@H]1O | 13 | –
CCCC[C@]1(CC)CS(=O)(=O)c2cc(OC)ccc2[C@@H](c2ccccc2)[C@H]1O | 120 | Total cholesterol [8]: 126 mg/dL; FBA [9]: 11.9 ((mmol/day)/100g); Fecal weight [10]: 2.4 g
CCCCC1(CCCC)CS(=O)(=O)c2cc(N(C)C)ccc2[C@@H](c2ccccc2)[C@H]1O | 120 | –
CCCCCC1(CCCCC)CS(=O)(=O)c2ccc(C)cc2[C@@H](c2ccc(F)cc2)[C@H]1O | 318 | –
CCCC[C@]1(CC)CS(=O)(=O)c2ccc(NS(C)(=O)=O)cc2[C@@H](c2ccccc2)[C@H]1O | 600 | –
CCCC[C@]1(CC)CS(=O)(=O)c2ccc(N3CCCC3)cc2[C@@H](c2ccc(F)cc2)[C@H]1O | 59 | –
CCCC[C@]1(CC)CS(=O)(=O)c2ccccc2[C@@H](c2ccccc2)[C@H]1O (racemic) | 280 | –
CCCCC1(CCCC)CS(=O)(=O)c2ccc([N+](C)(C)C)cc2[C@@H](c2ccccc2)[C@H]1O | 210 | –

Structure (SMILES) | IC50 [1] [nM] | further results
CCCC[C@]1(CC)CS(=O)(=O)c2ccc(SC)cc2[C@@H](c2ccc(F)cc2)[C@H]1O | 19 | –
CCCCC1(CCCC)CS(=O)(=O)c2c(OC)cc(N(C)C)cc2[C@@H](c2ccc(OC)cc2)[C@H]1O | 2 | –
CCCC[C@]1(CC)CS(=O)(=O)c2ccc(OC)cc2[C@@H](c2ccccc2)[C@H]1O | 55 | –
CCCC[C@]1(CC)CS(=O)(=O)c2ccccc2[C@H](c2ccccc2)[C@H]1O (racemic) | – | Inhibition [1]: 37%
CCCCC1(CCCC)CS(=O)(=O)c2ccc(C)cc2[C@@H](c2ccc(F)cc2)[C@H]1O | 46 | –
CCCCC1(CCCC)CS(=O)(=O)c2ccc(OC)cc2[C@@H](c2ccc(F)cc2)[C@H]1O | 50 | –
CCCC[C@]1(CC)CS(=O)(=O)c2ccc(N(O)C(=O)OC(C)(C)C)cc2[C@@H](c2ccccc2)[C@H]1O | 2670 | –
CCCC[C@]1(CC)CS(=O)(=O)c2ccc(NO)cc2[C@@H](c2ccccc2)[C@H]1O | 260 | –
C=CCCCCCCCCOc1ccc2c(c1)S(=O)(=O)C[C@@](CC)(CCCC)[C@H](O)[C@@H]2c1ccccc1 | 16000 | –
CCCC[C@]1(CC)CS(=O)(=O)c2ccc(C)cc2[C@@H](c2ccc(F)cc2)[C@H]1O | 21 | –
CCCC[C@]1(CC)CS(=O)(=O)c2ccc(NC(=O)OCc3ccccc3)cc2[C@@H](c2ccccc2)[C@H]1O | 400 | –
CCCCCCNc1ccc2c(c1)[C@@H](c1ccccc1)[C@@H](O)[C@](CC)(CCCC)CS2(=O)=O | 1670 | –
CCCCC1(CCCC)CS(=O)(=O)c2cc(OC)ccc2[C@@H](c2ccccc2)[C@H]1O | 190 | –
CCCC[C@]1(CC)CS(=O)(=O)c2ccc(-c3ccccc3)cc2[C@@H](c2cccc(OC)c2)[C@H]1O | 180 | –
CCCCC1(CCCC)CS(=O)(=O)c2ccc(Br)cc2[C@@H](c2ccccc2Br)[C@H]1O | 550 | –
CCCCC1(CCCC)CS(=O)(=O)c2ccc(N(C)C)cc2[C@@H](c2ccc(OCCOCCOCC[N+](CC)(CC)CC)cc2)[C@H]1O.[Br-] | 3 | Fecal weight [11]: 3.9 g; Total cholesterol [12]: 141 mg/dL; FBA [13]: 16.2 ((mmol/day)/100g)
CCCCC1(CCCC)CS(=O)(=O)c2ccc(N(C)C)cc2[C@@H](c2ccc(OC)cc2)[C@H]1O | 7 | –
